Screens deposited in PubChem by Broad Institute.
This excerpt belongs to a sample that is enriched for hits.
INS-1E rescue: protection of INS-1E cells from cytokine death, primary screen, ATP luminescence, single point; AID 488910, 2010; protection from cytokine-induced ATP loss, % at 10 µM; actives 0.1% (n = 20,000); INS-1E cytokine-induced death, 48 h; normalised: neutral wells 0, positive control 100;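 active = mean replicate protection from cytokine-induced ATP loss at least 50% and at least 75% of replicates each reaching 50%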
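Material: INS-1E rat cells; Quantity: 8000 cells/well; Buffer or medium: phenol-red-free RPMI with 5% fetal bovine serum; Probe or stimulus: cytokine cocktail of IFN-γ, TNF-α and IL-1β; Compound dosing: single test concentration per compound, delivered by pin transfer; Incubation: 48 h co-treatment, 10 min post-lysis read; Signal: CellTiter-Glo luminescence.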
A1 apoptosis 2: A1 inhibitors via caspase activation, primary screen, cell-based, luminescence, HTS, two replicates; MEF A1-2A-BIM cells, caspase-Glo luminescence, 3 h; percent of clofoctol response, DMSO zero; caspase activation, % (concentration not given with the values); 24,000 tested, under 10 active; AID 2465, 2010; in the data active = caspase activation above about 5.9%
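System: mouse embryonic fibroblasts co-expressing A1 and BIM (A1-2A-BIM), primed for A1 dependence; amount: 2500 cells/well; doses: 50 nL pinned compound; schedule: cells settled overnight, compound exposure 3 h at 37 °C, 5% CO2; detection: Caspase-Glo 3/7 luminescence, 1 h at room temperature; read-out: Caspase-3/7 activation, seen as rise in luminescence signal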
T cruzi intra: inhibitors of intracellular Trypanosoma cruzi, primary screen, cell-based, plate reader, single point, set 2. intracellular Trypanosoma cruzi in host cells. activity score (inhibition), % at 5.01 µM. actives 4.9% (n = 22,000). AID 651903, 2012; in the data active = activity score above about 55%;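 note: parasites and compound incubated about four days before reading; 0% = median of neutral control wells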
Numbers without * were called inactive; . = not tested or not shown.

SMILES | INS-1E rescue | A1 apoptosis 2 | T cruzi intra
COc1ccc(S(=O)(=O)Nc2ccc3c(c2)CC(=O)N([C@H](C)CO)C[C@@H](C)[C@@H](CN(C)Cc2ccc(C(F)(F)F)cc2)O3)cc1 | -46.1 | -0.3 | 65.1*
Cc1noc(C)c1S(=O)(=O)Nc1ccc2c(c1)CC(=O)N([C@H](C)CO)C[C@H](C)[C@@H](CN(C)C(=O)NC(C)C)O2 | . | 1.4 | .
Cc1ccc(S(=O)(=O)Nc2ccc3c(c2)C(=O)N([C@@H](C)CO)C[C@H](C)[C@H](CN(C)Cc2ccc(C(=O)O)cc2)O3)cc1 | 8.0 | . | -18.8
CC(C)NC(=O)Nc1ccc2c(c1)C(=O)N([C@@H](C)CO)C[C@@H](C)[C@@H](CN(C)C(=O)Nc1ccc3c(c1)OCO3)OCCCC[C@H](C)O2 | . | 0.6 | .
C[C@H]1CN([C@@H](C)CO)C(=O)Cc2cc(NC(=O)CCN3CCOCC3)ccc2O[C@@H]1CN(C)C(=O)Nc1ccc(C(F)(F)F)cc1 | 2.7 | . | -2.2
Cc1cccc(CN(C)C[C@@H]2Oc3ncc(C#Cc4ccccc4)cc3C(=O)N([C@H](C)CO)C[C@@H]2C)c1 | . | 0.4 | 73.6*
Cc1ccc(S(=O)(=O)N(C)C[C@@H]2OCCCC[C@@H](C)Oc3ccc(NC(=O)Nc4ccc(C(F)(F)F)cc4)cc3C(=O)N([C@H](C)CO)C[C@@H]2C)cc1 | -22.9 | . | 70.0*
C[C@@H]1CCCCO[C@H](CN(C)Cc2ccc(Cl)c(Cl)c2)[C@@H](C)CN([C@@H](C)CO)C(=O)c2cc(NC(=O)NC3CCCCC3)ccc2O1 | . | -0.1 | .
C[C@@H]1CN([C@@H](C)CO)C(=O)Cc2cc(NS(=O)(=O)c3ccc(F)cc3)ccc2O[C@@H]1CN(C)Cc1ccc(C(=O)Nc2ccccc2N)cc1 | 0.0 | 1.0 | 53.2
C[C@H](CO)N1C[C@H](C)[C@@H](CN(C)C(=O)Nc2ccc3c(c2)OCO3)Oc2c(NS(=O)(=O)c3cn(C)cn3)cccc2C1=O | 19.3 | . | -15.3
C[C@H](CO)N1C[C@H](C)[C@@H](CN(C)S(=O)(=O)c2cn(C)cn2)Oc2c(cccc2N(C)C)C1=O | 5.5 | -0.6 | 58.9*
Cc1cccc(CN(C)C[C@@H]2Oc3ncc(-c4cc5ccccc5o4)cc3C(=O)N([C@H](C)CO)C[C@@H]2C)c1 | . | -0.2 | 69.9*
COc1ccc(NC(=O)N(C)C[C@H]2OCCCC[C@@H](C)Oc3ccc(NC(=O)Nc4ccc(C(F)(F)F)cc4)cc3C(=O)N([C@H](C)CO)C[C@@H]2C)cc1 | -19.1 | -0.1 | 57.1*
C[C@@H]1CN([C@@H](C)CO)C(=O)c2cc(NC(=O)Cc3cn(C)c4ccccc34)ccc2O[C@@H]1CN(C)C(=O)Nc1ccc(C(F)(F)F)cc1 | -5.8 | . | 8.2
COc1ccc(NC(=O)N(C)C[C@@H]2Oc3c(NC(=O)C4CCCCC4)cccc3C(=O)N([C@@H](C)CO)C[C@H]2C)cc1 | 7.4 | -0.5 | 5.5
Cc1ccc(S(=O)(=O)Nc2ccc3c(c2)CC(=O)N([C@H](C)CO)C[C@@H](C)[C@@H](CN(C)Cc2ccc(C(F)(F)F)cc2)O3)cc1 | -10.4 | . | 61.0*
C[C@H]1CN([C@@H](C)CO)C(=O)Cc2cc(NC(=O)Nc3ccc(F)cc3)ccc2O[C@H]1CN(C)CC1CCCCC1 | -3.0 | . | -5.2
C[C@H](CO)N1C[C@H](C)[C@@H](CN(C)C)Oc2ccc(NC(=O)C3CCCCC3)cc2C1=O | 5.7 | -0.9 | -25.1
C[C@H]1CN([C@@H](C)CO)C(=O)Cc2cc(NS(=O)(=O)c3ccc(F)cc3)ccc2O[C@@H]1CN(C)Cc1ccc(C(F)(F)F)cc1 | -17.2 | . | 61.3*
COc1ccc(NC(=O)Nc2ccc3c(c2)CC(=O)N([C@H](C)CO)C[C@@H](C)[C@H](CN(C)Cc2ccc(Oc4ccccc4)cc2)O3)cc1 | -24.6 | . | 10.2
C[C@H](CO)N1C[C@H](C)[C@H](CN(C)C(=O)Nc2ccc(C(F)(F)F)cc2)Oc2ccc(NC(=O)Cc3ccccc3)cc2C1=O | -7.0 | -0.7 | 14.3
C[C@H]1CN([C@@H](C)CO)C(=O)c2cc(NC(=O)CCN3CCOCC3)ccc2O[C@@H]1CN(C)Cc1ccc(Cl)c(Cl)c1 | . | 0.3 | -3.2
C[C@@H]1CN([C@H](C)CO)C(=O)c2cccc(NC(=O)C3CCCCC3)c2O[C@@H]1CN(C)Cc1ccc(-c2ccccc2)cc1 | -64.6 | . | 45.6
C[C@H]1CN([C@@H](C)CO)C(=O)Cc2cc(NC(=O)Nc3cccc4ccccc34)ccc2O[C@@H]1CN(C)CC1CC1 | 15.3 | 0.5 | -10.1
C[C@H]1CN([C@@H](C)CO)C(=O)c2cccc(NC(=O)c3ccncc3)c2O[C@@H]1CN(C)Cc1ccc(C(=O)O)cc1 | 16.9 | -0.2 | -13.6
SMILES | INS-1E rescue | A1 apoptosis 2 | T cruzi intra
C[C@H]1CN([C@@H](C)CO)C(=O)Cc2cc(NC(=O)c3ccncc3)ccc2O[C@H]1CN(C)Cc1ccc(C(=O)Nc2ccccc2N)cc1 | 0.6 | . | 34.4
C[C@@H]1CN([C@@H](C)CO)C(=O)c2cc(N(C)C)ccc2O[C@@H]1CN(C)C(=O)Nc1ccc2c(c1)OCO2 | 6.8 | -1.0 | 3.1
C[C@@H]1CN([C@@H](C)CO)C(=O)c2cccc(N(C)C)c2O[C@H]1CN(C)S(=O)(=O)c1cn(C)cn1 | 5.6 | . | -5.7
COc1ccc(CN(C)C[C@@H]2Oc3ccc(NC(=O)Cc4ccccc4)cc3CC(=O)N([C@H](C)CO)C[C@H]2C)cc1 | 8.9 | -1.0 | 54.0
C[C@H](CO)N1C[C@H](C)[C@@H](CN(C)Cc2ccc(C(F)(F)F)cc2)Oc2c(NC(=O)c3nc4ccccc4s3)cccc2C1=O | -48.5 | . | 61.5*
Cc1ccc(S(=O)(=O)Nc2ccc3c(c2)C(=O)N([C@@H](C)CO)C[C@@H](C)[C@@H](CN(C)C(=O)NC(C)C)O3)cc1 | . | . | 4.0
Cc1noc(C)c1NC(=O)Nc1ccc2c(c1)C(=O)N([C@H](C)CO)C[C@H](C)[C@@H](CN(C)Cc1ccc(Cl)c(Cl)c1)OCCCC[C@@H](C)O2 | 3.5 | . | -8.7
C[C@@H]1CCCCO[C@@H](CN(C)Cc2ccc(Cl)c(Cl)c2)[C@@H](C)CN([C@H](C)CO)C(=O)c2cc(NC(=O)Nc3ccc(F)cc3)ccc2O1 | -13.8 | . | 67.1*
C[C@H]1CCCCO[C@H](CN(C)C(=O)CCC(F)(F)F)[C@@H](C)CN([C@@H](C)CO)C(=O)c2cc(NC(=O)NC3CCCCC3)ccc2O1 | . | 0.8 | .
C[C@@H]1CCCCO[C@@H](CN(C)Cc2ccc(Cl)c(Cl)c2)[C@@H](C)CN([C@H](C)CO)C(=O)c2cc(NC(=O)NC3CCCCC3)ccc2O1 | -15.6 | 1.1 | 66.0*
C[C@H](CO)N1C[C@H](C)[C@H](CN(C)C(=O)Nc2ccc(F)cc2)Oc2ncc(C#Cc3ccc(F)cc3)cc2C1=O | . | . | 25.9
